This note sets out measurements from ChEMBL document CHEMBL3621129, “Investigation on the ZBG-functionality of phenyl-4-yl-acrylohydroxamic acid derivatives as histone deacetylase inhibitors” (Bioorg Med Chem Lett, 2015).

The target of one assay is Histone deacetylase 2 (Homo sapiens, UniProt Q92769). Kind of assay: Inhibition of human HDAC2 after 40 mins by fluorescence analysis.
For another assay, the system named is IGROV-1. Kind of assay: Growth inhibition of human IGROV1 cells after 72 hrs. It counts as functional, cell-based. Conditions: IGROV-1, 72 h. A digest of the protocol: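 Cells exposed to compound for 72 h. Growth inhibition read by cell counting. IC50 (concentration giving 50% inhibition of cell growth) taken from dose–response curves. Values are means ± SD of three independent experiments.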

Another assay relates to HCT-116. The assay can be described thus: cells. It counts as functional, cell-based. Conditions: Homo sapiens, HCT-116, 72 h.
Assay [1] can be described thus: cells. It counts as functional, cell-based. As to conditions: Homo sapiens, NB-4, 72 h.
The nature of assay [2]: cells. Conditions: Homo sapiens, NCI-H460, 72 h. It counts as functional, cell-based.
For assay [3], the system named is IGROV-1/Pt1 (Homo sapiens). The assay can be described thus: Growth inhibition of human IGROV1/Pt1 cells after 72 hrs. As to conditions: IGROV-1/Pt1, 72 h.
The next assay concerns the target Histone deacetylase 1 (Homo sapiens, UniProt Q13547). Kind of assay: Inhibition of HDAC1 (unknown origin).
Assay [4] has as its target T1, Protein deacetylase HDAC6 (Homo sapiens, UniProt Q9UBN7).
T1 sequence (Q9UBN7 whole entry): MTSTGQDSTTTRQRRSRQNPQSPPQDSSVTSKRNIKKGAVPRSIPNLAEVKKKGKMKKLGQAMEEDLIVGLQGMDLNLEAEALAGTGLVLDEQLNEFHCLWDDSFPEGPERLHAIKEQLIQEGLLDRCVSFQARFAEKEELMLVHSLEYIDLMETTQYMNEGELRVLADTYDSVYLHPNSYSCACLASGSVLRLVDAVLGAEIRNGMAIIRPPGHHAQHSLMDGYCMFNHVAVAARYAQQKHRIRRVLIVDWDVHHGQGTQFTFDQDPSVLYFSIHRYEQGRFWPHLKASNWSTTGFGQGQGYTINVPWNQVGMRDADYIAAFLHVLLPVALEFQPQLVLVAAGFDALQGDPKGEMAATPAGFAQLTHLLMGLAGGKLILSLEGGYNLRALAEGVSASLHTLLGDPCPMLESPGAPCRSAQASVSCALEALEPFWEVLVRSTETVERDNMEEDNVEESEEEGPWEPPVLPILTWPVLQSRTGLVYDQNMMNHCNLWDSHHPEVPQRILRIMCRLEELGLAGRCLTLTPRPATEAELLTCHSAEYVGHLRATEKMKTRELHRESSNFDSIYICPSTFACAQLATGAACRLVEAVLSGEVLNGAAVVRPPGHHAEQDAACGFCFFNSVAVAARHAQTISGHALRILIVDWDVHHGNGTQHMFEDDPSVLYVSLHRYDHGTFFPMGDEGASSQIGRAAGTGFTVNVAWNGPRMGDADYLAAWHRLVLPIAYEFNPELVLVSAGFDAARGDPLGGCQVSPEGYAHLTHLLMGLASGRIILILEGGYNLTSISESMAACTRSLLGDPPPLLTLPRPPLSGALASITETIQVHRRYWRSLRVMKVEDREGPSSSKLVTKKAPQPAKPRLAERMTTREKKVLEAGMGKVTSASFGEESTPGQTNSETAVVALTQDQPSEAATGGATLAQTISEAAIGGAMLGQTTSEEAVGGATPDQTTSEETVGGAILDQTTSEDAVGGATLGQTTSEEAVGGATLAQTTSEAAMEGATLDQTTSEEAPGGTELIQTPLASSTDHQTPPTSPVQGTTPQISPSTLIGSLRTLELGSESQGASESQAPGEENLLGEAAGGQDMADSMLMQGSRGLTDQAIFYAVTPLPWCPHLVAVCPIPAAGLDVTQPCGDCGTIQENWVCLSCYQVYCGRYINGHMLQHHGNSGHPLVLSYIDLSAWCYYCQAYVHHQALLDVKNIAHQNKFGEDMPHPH
The assay can be described thus: Inhibition of HDAC6 (unknown origin).

Histone deacetylase 2, sequence (Q92769 whole entry): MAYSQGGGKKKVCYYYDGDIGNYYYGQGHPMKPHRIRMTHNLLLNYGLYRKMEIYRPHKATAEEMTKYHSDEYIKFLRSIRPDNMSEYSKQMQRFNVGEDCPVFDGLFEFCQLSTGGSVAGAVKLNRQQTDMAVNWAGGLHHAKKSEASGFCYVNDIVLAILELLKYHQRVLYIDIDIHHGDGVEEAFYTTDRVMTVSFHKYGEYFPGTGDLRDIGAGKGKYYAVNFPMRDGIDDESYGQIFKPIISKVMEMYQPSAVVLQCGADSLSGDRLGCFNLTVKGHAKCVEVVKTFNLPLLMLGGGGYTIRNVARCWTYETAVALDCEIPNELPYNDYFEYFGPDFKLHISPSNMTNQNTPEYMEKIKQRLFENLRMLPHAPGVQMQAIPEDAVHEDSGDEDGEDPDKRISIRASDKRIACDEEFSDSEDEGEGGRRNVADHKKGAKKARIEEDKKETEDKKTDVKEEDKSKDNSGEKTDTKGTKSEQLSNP
Histone deacetylase 1, sequence (Q13547 whole entry): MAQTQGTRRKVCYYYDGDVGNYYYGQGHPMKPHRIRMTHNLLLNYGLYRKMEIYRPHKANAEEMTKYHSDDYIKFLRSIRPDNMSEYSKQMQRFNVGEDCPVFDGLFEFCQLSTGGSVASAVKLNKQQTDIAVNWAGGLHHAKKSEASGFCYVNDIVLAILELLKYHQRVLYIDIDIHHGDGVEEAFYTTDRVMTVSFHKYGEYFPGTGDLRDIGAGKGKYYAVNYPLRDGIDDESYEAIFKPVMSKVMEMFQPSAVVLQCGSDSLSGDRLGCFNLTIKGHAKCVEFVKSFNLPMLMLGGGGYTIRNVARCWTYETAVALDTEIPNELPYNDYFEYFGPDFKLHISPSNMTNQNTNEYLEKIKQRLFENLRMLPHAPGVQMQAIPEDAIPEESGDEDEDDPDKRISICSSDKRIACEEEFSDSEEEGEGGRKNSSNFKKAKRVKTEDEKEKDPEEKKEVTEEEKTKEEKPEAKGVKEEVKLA

In the case of `CC(=O)SCC(=O)/C=C/c1ccc(-c2ccccc2)cc1`, the IC50 on Histone deacetylase 2 was above 5 µM; in the assay on IGROV-1, 26.4 µM; in the assay on HCT-116, 14 µM; in the assay “cells [1]”, above 20 µM; in “cells [2]”, above 20 µM; in assay [3], 18.7 µM.
Consider `O=C(O)/C=C/c1ccc(-c2ccccc2)cc1`, for which the IC50 on Histone deacetylase 2 is above 5 µM; with HCT-116, above 20 µM; in the assay “cells [1]”, above 10 µM; in the assay “cells [2]”, above 20 µM.
Regarding `NNC(=O)N/C=C/c1ccc(-c2ccccc2)cc1`, the IC50 against Histone deacetylase 2 was above 5 µM; with IGROV-1, 14.5 µM; with HCT-116, 16.4 µM; in the assay “cells [1]”, 9.8 µM; in “cells [2]”, above 20 µM; in assay [3] it was 26.7 µM.
Turning to `O=C(N/C=C/c1ccc(-c2ccccc2)cc1)NOCc1ccccc1`, the IC50 against Histone deacetylase 2 is above 5 µM; in the assay with IGROV-1 it was 40 µM; in the assay with HCT-116, 40 µM; in the assay “cells [1]” it was above 20 µM; in “cells [2]”, above 20 µM; in assay [3] it was above 50 µM.
With `N#CSC/C=C/c1ccc(-c2ccccc2)cc1`, the IC50 was above 5 µM on Histone deacetylase 2; 3.8 µM in the assay with IGROV-1; 12.6 µM in the assay with HCT-116; above 20 µM in “cells [1]”; 9.4 µM in “cells [2]”; 58.1 µM in assay [3].
On to `O=C1/C(=C/c2ccc(-c3ccccc3)cc2)CCN1O`, for which the IC50 was above 5 µM on Histone deacetylase 2; above 60 µM with IGROV-1; above 20 µM in the assay with HCT-116; above 20 µM in the assay “cells [1]”; above 20 µM in the assay “cells [2]”; above 60 µM in assay [3].
As for `NNC(=O)/C=C/c1ccc(-c2ccccc2)cc1`, the IC50 against Histone deacetylase 2 is above 5 µM; in the assay on IGROV-1, 7.6 µM; with HCT-116, 11.9 µM; in the assay “cells [1]”, 7.1 µM; in “cells [2]”, above 20 µM; in assay [3], 25.1 µM.
With `O=C(/C=C/c1ccc(-c2ccccc2)cc1)NO`, the IC50 in the assay “cells [1]” stood at 0.9 µM; in “cells [2]”, 5.4 µM; in assay [3], 4 µM.
On to `O=C(CCCCCCC(=O)Nc1ccccc1)NO` [VORINOSTAT], for which it took 2.2 µM to reach half-maximal inhibition in assay [3] (IC50).
Regarding `O=C(NO)N/C=C/c1ccc(-c2ccccc2)cc1`, the IC50 on Histone deacetylase 2 was 1.05 µM; against Histone deacetylase 1 it was 1310 nM; in assay [4], 1050 nM; in the assay with IGROV-1, 3.5 µM; in the assay on HCT-116, 4 µM; in “cells [1]” it was 1.96 µM. Also, the IC50 was 9.5 µM in “cells [2]” and 6.7 µM in assay [3].
